From ChEMBL document CHEMBL1152541, “Staurosporine tethered peptide ligands that target cAMP-dependent protein kinase (PKA): optimization and selectivity profiling” (Bioorg Med Chem, 2009)
One block for each molecule: values may come before it. *1 amine or outer side, *2 acyl side, *3 side chain or, on linkers, in order; H or OH if unused. Where a SMILES comes first, the peptide text is derived from it. Bridges are numbered along the chain shown (N, C = ends). [ ]: non-standard residue; d: D form. The star is where a group is joined. Staurosporine = CO[C@@H]1[C@H](N(C)*)C[C@H]2O[C@]1(C)n1c3ccccc3c3c4c(c5c6ccccc6n2c5c31)C(=O)NC4; Suc = O=C(CCC(=O)[*:2])[*:1]; Dap = NC[C@H](N)C(=O)O; βAla = NCCC(=O)O

Tests used:
[1] = target: Serine/threonine-protein kinase pim-1 (Homo sapiens) (UniProt P11309); assay: Binding affinity to human PIM1 at 500 nM by cell-based competition binding assay relative to control in presence of DTT
[2] = test system: Mast/stem cell growth factor receptor Kit (Homo sapiens), P10721 [D816V]; assay: Binding affinity to human KIT D816V mutant at 500 nM by cell-based competition binding assay relative to control in presence of DTT
In short: (§1)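 Competition binding screen (Ambit) across a panel of 90 kinases, scoring test ligand displacement of each kinase's binding relative to control. The screen ran under reducing conditions with 7.5 mM DTT.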

[3] = Ratio of compound to staurosporine binding affinity to PKA in presence of DTT
[4] = target: Serine/threonine-protein kinase B-raf (Homo sapiens) (UniProt P15056); assay: Binding affinity to human BRAF at 500 nM by cell-based competition binding assay relative to control in presence of DTT
In short: (§2)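 Kinase binding profiling ran on a commercial (Ambit) competitive binding screen against a panel of 90 kinases. The screen used reducing conditions with 7.5 mM DTT. To withstand the DTT, the bivalent ligand was tested as its amide isostere, with the disulfide replaced. A staurosporine derivative carrying a 3 β-alanine linker was run as the reference compound.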

[5] = target: Casein kinase I isoform gamma-2 (Homo sapiens) (UniProt P78368); assay: Binding affinity to human CSNK1G2 at 500 nM by cell-based competition binding assay relative to control in presence of DTT
In short: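 Commercial (Ambit) competitive kinase-binding panel of 90 kinases measured the binding profile. Run under reducing conditions of 7.5 mM DTT. Binding is expressed relative to control.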

[6] = target: MAP/microtubule affinity-regulating kinase 3 (Homo sapiens) (UniProt P27448); assay: Binding affinity to human MARK3 at 500 nM by cell-based competition binding assay relative to control in presence of DTT
In short: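 Kinase binding profile from a commercial panel of 90 kinases, run as a competitive binding assay. The panel was screened under reducing conditions of 7.5 mM DTT. Signal was compared with the untreated control.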

[7] = target: Cyclin-dependent kinase 16 (Homo sapiens) (UniProt Q00536); assay: Binding affinity to human PCTK1 at 500 nM by cell-based competition binding assay relative to control in presence of DTT
[8] = test system: Serine/threonine-protein kinase B-raf (Homo sapiens), P15056 [V600E]; assay: Binding affinity to human BRAF V600E mutant at 200 nM by cell-based competition binding assay relative to control in presence of DTT; in short: as §2
[9] = test system: Mast/stem cell growth factor receptor Kit (Homo sapiens), P10721 [V559D,T670I]; assay: Binding affinity to human KIT V559D,T670I mutant at 200 nM by cell-based competition binding assay relative to control in presence of DTT; in short: as §1
[10] = target: Phosphatidylinositol 4-phosphate 3-kinase C2 domain-containing subunit beta (Homo sapiens) (UniProt O00750); assay: Binding affinity to human PIK3C2beta at 200 nM by cell-based competition binding assay relative to control in presence of DTT
[11] = target: Mitogen-activated protein kinase 10 (Homo sapiens) (UniProt P53779); assay: Binding affinity to human JNK3 at 200 nM by cell-based competition binding assay relative to control in presence of DTT; in short: as §1
[12] = target: ALK tyrosine kinase receptor (Homo sapiens) (UniProt Q9UM73); assay: Binding affinity to human ALK at 200 nM by cell-based competition binding assay relative to control in presence of DTT; in short: as §2
[13] = target: RAC-beta serine/threonine-protein kinase (Homo sapiens) (UniProt P31751); assay: Binding affinity to human AKT2 at 200 nM by cell-based competition binding assay relative to control in presence of DTT; in short: as §2
[14] = target: Tyrosine-protein kinase ABL1 (Homo sapiens) (UniProt P00519); assay: Binding affinity to human ABL1 at 200 nM by cell-based competition binding assay relative to control in presence of DTT; in short: as §2
[15] = target: MAP/microtubule affinity-regulating kinase 3 (Homo sapiens) (UniProt P27448); assay: Binding affinity to human MARK3 at 200 nM by cell-based competition binding assay relative to control in presence of DTT; in short: as §1
[16] = target: MAP kinase-activated protein kinase 2 (Homo sapiens) (UniProt P49137); assay: Binding affinity to human MAPKAPK2 at 200 nM by cell-based competition binding assay relative to control in presence of DTT; in short: as §1
[17] = target: Proto-oncogene tyrosine-protein kinase receptor Ret (Homo sapiens) (UniProt P07949); assay: Binding affinity to human RET at 50 nM by cell-based competition binding assay relative to control in presence of DTT
[18] = target: Mitogen-activated protein kinase kinase kinase 9 (Homo sapiens) (UniProt P80192); assay: Binding affinity to human MLK1 at 50 nM by cell-based competition binding assay relative to control in presence of DTT
[19] = target: RAC-beta serine/threonine-protein kinase (Homo sapiens) (UniProt P31751); assay: Binding affinity to human AKT2 at 50 nM by cell-based competition binding assay relative to control in presence of DTT; in short: as §2
[20] = target: RAC-alpha serine/threonine-protein kinase (Homo sapiens) (UniProt P31749); assay: Binding affinity to human AKT1 at 50 nM by cell-based competition binding assay relative to control in presence of DTT; in short: as §2
[21] = target: Cyclin-dependent kinase 3 (Homo sapiens) (UniProt Q00526); assay: Binding affinity to human CDK3 at 50 nM by cell-based competition binding assay relative to control in presence of DTT; in short: as §2
[22] = target: Ribosomal protein S6 kinase alpha-3 (Homo sapiens) (UniProt P51812); assay: Binding affinity to human RPS6KA3 kinase domain 1 at 50 nM by cell-based competition binding assay relative to control in presence of DTT
[23] = target: Mitogen-activated protein kinase 8 (Homo sapiens) (UniProt P45983); assay: Binding affinity to human JNK1 at 50 nM by cell-based competition binding assay relative to control in presence of DTT; in short: as §1

Activity [1]: 20%
Activity [2]: 1%
Selectivity ratio [3]: 14
Activity [4]: 100%
Activity [5]: 99%
Activity [6]: 16%
Activity [7]: 75%
Structure (SMILES): CO[C@@H]1[C@H](N(C)C(=O)CCC(=O)NCCC(=O)NCCC(=O)NCCC(N)=O)C[C@H]2O[C@]1(C)n1c3ccccc3c3c4c(c5c6ccccc6n2c5c31)C(=O)NC4

Activity [8]: 100%
Activity [9]: 4.1%
Activity [10]: 100%
Activity [11]: 65%
Activity [12]: 60%
Activity [13]: 100%
Activity [14]: 100%
Activity [15]: 18%
Activity [16]: 100%
Structure (SMILES): CO[C@@H]1[C@H](N(C)C(=O)CCC(=O)NCCC(=O)NCCC(=O)NCCC(=O)NCCC(=O)NCCC(=O)NCCC(=O)NCCC(=O)N[C@H]2CSSC[C@@H](C(=O)NCC(N)=O)NC(=O)CNC(=O)[C@H](Cc3ccccc3)NC(=O)[C@H](C(C)C)NC(=O)[C@H](CCCNC(=N)N)NC(=O)[C@H](Cc3ccccc3)NC(=O)[C@H](C(C)C)NC2=O)C[C@H]2O[C@]1(C)n1c3ccccc3c3c4c(c5c6ccccc6n2c5c31)C(=O)NC4 ({Staurosporine-Suc-βAla-βAla-βAla-βAla-βAla-βAla-βAla}-CVFRVFGCG-NH2; disulfide 1-8)

Activity [17]: 94%
Activity [18]: 5.5%
Activity [19]: 100%
Activity [20]: 100%
Activity [21]: 100%
Activity [22]: 100%
Activity [23]: 100%
Structure (SMILES): CO[C@@H]1[C@H](N(C)C(=O)CCC(=O)NCCC(=O)NCCC(=O)NCCC(=O)NCCC(=O)NCCC(=O)NCCC(=O)NCCC(=O)N[C@H]2CNC(=O)C[C@@H](C(N)=O)NC(=O)CNC(=O)[C@H](Cc3ccccc3)NC(=O)[C@H](C(C)C)NC(=O)[C@H](CCCNC(=N)N)NC(=O)[C@H](Cc3ccccc3)NC(=O)[C@H](C(C)C)NC2=O)C[C@H]2O[C@]1(C)n1c3ccccc3c3c4c(c5c6ccccc6n2c5c31)C(=O)NC4 ({Staurosporine-Suc-βAla-βAla-βAla-βAla-βAla-βAla-βAla}-[Dap]VFRVFGD-NH2; lactam 1-8)
